Assay results reported in ChEMBL document CHEMBL1130346, “A new rational hypothesis for the pharmacophore of the active metabolite of leflunomide, a potent immunosuppressive drug” (J Med Chem, 1997).

Experiments:
[1] = In vitro inhibition of lymphocyte activated CD71 antigens induced by monoclonal antibody; assay type: functional, Homo sapiens
Summary of the method: (§1)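 Human PBMC from healthy donors, separated on Ficoll-Hypaque, at 10⁶ cells/mL in RPMI 1640 with 10% FBS. Cells were incubated with test compounds and stimulated with an optimal concentration of anti-CD3 mAb OKT3 for 24 h at 37 °C in 5% CO₂. CD2, CD25 and CD71 were read by immunofluorescence staining and flow cytometry. IC50 values came from at least two experiments, which differed by less than 10%.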

[2] = In vitro inhibition of lymphocyte activated CD25 antigens induced by monoclonal antibody; assay type: functional, Homo sapiens; summary of the method: as §1
[3] = In vitro inhibition of lymphocyte activated CD2 antigens induced by monoclonal antibody; assay type: functional, Homo sapiens; summary of the method: as §1
Mus musculus [4] = organism: Mus musculus; experiment: The compound was tested for in vitro mixed lymphocyte reaction.; assay type: functional, organism-based
Summary of the method: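 Bidirectional murine MLR using BALB/c and DBA/2 splenocytes isolated on Ficoll-Hypaque. 5×10⁴ cells of each strain were cocultured in triplicate for 96 h with serial dilutions of compound (20 mM DMSO stock), with DMSO-matched controls. Medium was RPMI 1640 with 5% FBS. [³H]thymidine (1 µCi) was added for the last 18 h. IC50 is 50% inhibition of proliferation versus untreated cultures; at least three experiments.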

Mus musculus [5] = experiment: Inhibition of paw edema formation in mouse after an ip dose of 10 mg/kg; Thickness of paw = 2.38+/-0.07 mm; assay type: functional; settings: route intraperitoneal
Mus musculus [6] = organism: Mus musculus; experiment: animal or person; settings: ip, read-out: Inhibition
Mus musculus [7] = organism: Mus musculus; experiment: animal or person; settings: ip, read-out: Inhibition; remark: listed apart in the source
[8] = In vitro inhibition of expression of lymphocyte activated CD71 antigens induced by monoclonal antibody; assay type: functional; settings: Homo sapiens; summary of the method: as §1
[9] = In vitro inhibition of expression of lymphocyte activated CD25 antigens induced by monoclonal antibody; assay type: functional; settings: Homo sapiens; summary of the method: as §1
Mus musculus [10] = experiment: Inhibition of paw edema formation in mouse after an peroral dose of 10 mg/kg; Thickness of paw =2.45+/-0.14 mm; assay type: functional; settings: route oral
[11] = In vitro inhibition of expression of lymphocyte activated CD2 antigens induced by monoclonal antibody; assay type: functional; settings: Homo sapiens; summary of the method: as §1

| SMILES | IC50 [1] [µM] | IC50 [2] [µM] | IC50 [3] [µM] | IC50 (Mus musculus [4]) [µM] | inhibition in vivo at 10 mg/kg (Mus musculus [5]) [%] | inhibition in vivo at 50 mg/kg (Mus musculus [6]) [%] | inhibition in vivo at 5 mg/kg (Mus musculus [7]) [%] | IC50 [8] [µM] | IC50 [9] [µM] | inhibition in vivo at 10 mg/kg (Mus musculus [10]) [%] | IC50 [11] [µM] |
| --- | --- | --- | --- | --- | --- | --- | --- | --- | --- | --- | --- |
| CCO/C(O)=C(/C(C)=O)C(=O)Nc1ccc(C(F)(F)F)cc1 | 78.1 | 96.4 | 90.8 | 71.6 | – | – | – | – | – | – | – |
| O=C1CCCC(O)=C1C(=O)Nc1ccc(C(F)(F)F)cc1 | 11 | 2.9 | 2.9 | 1.25 | – | – | – | – | – | – | – |
| O=C1COC(O)=C1C(=O)Nc1ccc(C(F)(F)F)cc1 | > 100 | > 100 | 95.4 | 45.9 | – | – | – | – | – | – | – |
| CC(O)=C(C(=O)Nc1ccc(C(F)(F)F)cc1)C(=O)Nc1ccc(C(F)(F)F)cc1 | 18.8 | 18.4 | 15.3 | 11.9 | – | – | – | – | – | – | – |
| O=C(Nc1ccc(C(F)(F)F)cc1)c1ccccc1O | 4.4 | 2.4 | 3 | 1.65 | 43 | – | – | – | – | – | – |
| O=C1CCC(O)=C1C(=O)Nc1ccc(C(F)(F)F)cc1 | 66.5 | 14.8 | 13.8 | 3.4 | – | – | – | – | – | – | – |
| C/C=C/C[C@@H](C)[C@@H](O)[C@H]1C(=O)N[C@@H](CC)C(=O)N(C)CC(=O)N(C)[C@@H](CC(C)C)C(=O)N[C@@H](C(C)C)C(=O)N(C)[C@@H](CC(C)C)C(=O)N[C@@H](C)C(=O)N[C@H](C)C(=O)N(C)[C@@H](CC(C)C)C(=O)N(C)[C@@H](CC(C)C)C(=O)N(C)[C@@H](C(C)C)C(=O)N1C [CYCLOSPORINE] | – | – | – | – | – | 83 | 48 | – | – | – | – |
| Cc1oncc1C(=O)Nc1ccc(C(F)(F)F)cc1 [LEFLUNOMIDE] | – | – | – | 9.6 | – | – | – | > 100 | 130 | 45 | 126 |
| C/C(O)=C(\C#N)C(=O)Nc1ccc(C(F)(F)F)cc1 [TERIFLUNOMIDE] | 74.6 | 89.9 | 50.9 | 41.3 | – | – | – | – | – | – | – |
